Experimental findings from ChEMBL document CHEMBL4145511, “Synthesis and leishmanicidal activity of eugenol derivatives bearing 1,2,3-triazole functionalities” (Eur J Med Chem, 2018) are described below.

Converted amounts (≈) assume the structure as drawn. The source made the active and inactive calls. The rule behind the calls is not given here.

Series [1] concerns Leishmania amazonensis. Nature of the series: Antileishmanial activity against GFP expressing Leishmania amazonensis WHOM/BR/75/Josefa promastigote forms after 72 hrs by fluorescence assay. It is filed as functional, organism-based. In short, it runs like this: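 GFP-transfected L. amazonensis WHOM/BR/75/Josefa promastigotes grown at 26 °C in M199 with penicillin, streptomycin, 10% heat-inactivated fetal calf serum and 2% human urine, kept under geneticin selection. Compounds dissolved in DMSO (final ≤1%), medium with 5% HIFCS, 72 h at 27 °C. Fluorescence read at 435/538 nm; triplicates, percent inhibition versus medium-only control.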

The subject of series [2] is Peritoneal macrophage. Nature of the series: Cytotoxicity against BALB/c mouse peritoneal macrophages at 1 to 100 umol/L after 48 hrs by optical microscopy. The series is classed as cell-based.
The nature of series [3]: Selectivity index, ratio of LD50 for BALB/c mouse peritoneal macrophages to IC50 for antileishmanial activity against Leishmania amazonensis WHOM/BR/75/Josefa amastigote forms. It is filed as toxicity. Particulars: for selectivity ratio: BALB/c, peritoneal macrophages, read-out: Selectivity Index.
The subject of series [4] is Leishmania amazonensis. As to the kind of experiment: Antileishmanial activity against Leishmania amazonensis WHOM/BR/75/Josefa amastigote forms infected in BALB/c mouse peritoneal macrophages after 72 hrs by hematological staining-based microscopic analysis. The series is classed as functional, organism-based. In short, it runs like this: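 Peritoneal macrophages from BALB/c mice collected in ice-cold DMEM, plated at 2 × 10⁶/mL in chamber slides, 1 h at 37 °C and 4% CO₂, non-adherent cells washed off. Infected with stationary-phase promastigotes at 5:1 parasite/macrophage, free parasites washed off after 4 h. Treated, then stained with a hematological dye and amastigotes counted by optical microscopy; triplicate means.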

Series [5] deals with Peritoneal macrophage. As to the kind of experiment: (§1) Cytotoxicity against BALB/c mouse peritoneal macrophages assessed as increase in LDH release. It is filed as cell-based. The conditions noted are these: peritoneal macrophage. In a few lines: (§2)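 LDH released into the medium from macrophages was read at 340 nm. Cells in 2% Triton X-100 gave maximum release and cells in medium gave minimum release. Release was expressed as percent of the positive control, and the 50% value was obtained by linear regression.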
Background: LDH leaks from cells whose membrane has failed.

The test system of series [6] is Leishmania amazonensis. As to the kind of experiment: Antileishmanial activity against Leishmania amazonensis WHOM/BR/75/Josefa amastigote forms infected in BALB/c mouse peritoneal macrophages after 48 hrs by optical microscopy. It is filed as functional, organism-based. In short, it runs like this: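 BALB/c mouse peritoneal macrophages collected in ice-cold DMEM, plated at 2 × 10⁶/mL, and held 1 h at 37 °C with 4% CO₂. Non-adherent cells were washed off with PBS. Stationary-phase promastigotes were added at a 5:1 parasite:macrophage ratio at 35 °C with 5% CO₂, and free parasites were washed off after 4 h. After 48 h of treatment, slides were stained with a hematological dye and parasites were counted by optical microscopy.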

Series [7] deals with Peritoneal macrophage. Nature of the series: Induction of nitric oxide production in BALB/c mouse peritoneal macrophages. The series is classed as functional, cell-based.
Series [8] can be described thus: as §1. The series is classed as cell-based, Peritoneal macrophage. The conditions noted are these: BALB/c, peritoneal macrophages, read-out: LD50 (the source's name). In short, it runs like this:
as §2

Series [9] relates to Leishmania amazonensis. As to the kind of experiment: Antileishmanial activity against Leishmania amazonensis MHOM/BR/75/Josefa promastigote forms by trypan blue assay. It is filed as functional, organism-based.
Setting [10] is: Leishmania amazonensis, WHOM/BR/75/Josefa, 72 h, read-out: IC50.

In the series with Leishmania amazonensis [1], `C=CCc1ccc(OCCCc2cn(Cc3ccc(OC)cc3)nn2)c(OC)c1` registered an IC50 of 120 µM.

In the series on Leishmania amazonensis [1], `C=CCc1ccc(OCCCc2cn(Cc3ccc([N+](=O)[O-])cc3)nn2)c(OC)c1` showed an IC50 of 173 µM.

For the molecule `C=CCc1ccc(OCCCc2cn(Cc3ccc(C(F)(F)F)cc3)nn2)c(OC)c1`, the IC50 in the series on Leishmania amazonensis [1] stood at 295 µM.

In the series with Leishmania amazonensis [1], `C=CCc1ccc(OCc2cn(Cc3ccc(F)cc3)nn2)c(OC)c1` gave an IC50 of 59.4 µM.

Regarding `C=CCc1ccc(OCc2cn(Cc3ccc(Br)cc3)nn2)c(OC)c1`, half-maximal inhibition with Leishmania amazonensis [1] (IC50) required 993 µM.

For the molecule `C=CCc1ccc(OCc2cn(Cc3ccc(Cl)cc3)nn2)c(OC)c1`, the IC50 in the series with Leishmania amazonensis [1] is 1780 µM.

On to `C=CCc1ccc(OCCCc2cn(Cc3ccc(F)c(F)c3)nn2)c(OC)c1`, for which, in the series on Leishmania amazonensis [1], the IC50 is 178 µM.

Take `C=CCc1ccc(OCc2cn(Cc3ccccc3)nn2)c(OC)c1`: the IC50 in the series with Leishmania amazonensis [1] amounted to 30.2 µM.

Turning to `C=CCc1ccc(OCc2cn(Cc3ccc(C)cc3)nn2)c(OC)c1`, half-maximal inhibition in the series on Leishmania amazonensis [1] (IC50) required 106 µM.

Take “MEGLUMINE ANTIMONATE [listing 1 of 2 here]”: the Activity result with Peritoneal macrophage [2] is on record as “Non-Toxic”. In addition, in [3], the “Selectivity Index” value is reported as 1.6. In the series with Leishmania amazonensis [4], this molecule came in with an IC50 of 45.5 µg/mL. Moreover, the LD50 with Peritoneal macrophage [5] worked out at 75.5 µg/mL.

With `C=CCc1ccc(OCc2cn(Cc3ccc(F)c(F)c3)nn2)c(OC)c1`, half-maximal inhibition in the series on Leishmania amazonensis [1] (IC50) was put at 969 µM.

In turn, `C=CCc1ccc(OCc2cn(Cc3cccc(Br)c3)nn2)c(OC)c1` returned an IC50 in the series on Leishmania amazonensis [1] of 156 µM.

In the series with Leishmania amazonensis [1], `C=CCc1ccc(OCCCc2cn(Cc3ccc(Cl)cc3)nn2)c(OC)c1` came in with a concentration for half-maximal inhibition (IC50) of 817 µM.

For `C=CCc1ccc(OCCCc2cn(Cc3ccc(I)cc3)nn2)c(OC)c1`, the concentration for half-maximal inhibition (IC50) with Leishmania amazonensis [1] came out at 279 µM.

`C=CCc1ccc(OCCCc2cn(Cc3ccc(F)cc3)nn2)c(OC)c1` had an IC50 with Leishmania amazonensis [1] of 32.2 µM.

Take `C=CCc1ccc(OCCCc2cn(Cc3ccccc3Br)nn2)c(OC)c1`: in the series on Leishmania amazonensis [1], it took 913 µM to reach half-maximal inhibition (IC50).

For `C=CCc1ccc(OCCCc2cn(Cc3ccc(C)cc3)nn2)c(OC)c1`, the Activity entry in the series on Peritoneal macrophage [2] was “Non-Toxic”. In addition, the result in the series with Leishmania amazonensis [6] was Active. Also, in [3], the selectivity ratio was found to be 132. The outcome in the series with Peritoneal macrophage [7] was inactive. Besides, the figures for the IC50 with Leishmania amazonensis [4] (setting [10]) and in the series with Leishmania amazonensis [1] were 1.6 µM and 7.4 µM, respectively. For the same molecule, the CC50 in series [8] is 212 µM.

In the series on Leishmania amazonensis [1], `C=CCc1ccc(OCc2cn(Cc3ccc(OC(F)(F)F)cc3)nn2)c(OC)c1` returned an IC50 of 322 µM.

Consider `C=CCc1ccc(OCc2cn(Cc3ccc(OC)cc3)nn2)c(OC)c1`, for which half-maximal inhibition in the series with Leishmania amazonensis [1] (IC50) was put at 425 µM.

In turn, `C=CCc1ccc(OCc2cn(Cc3ccc(I)cc3)nn2)c(OC)c1` yielded an IC50 with Leishmania amazonensis [1] of 2010 µM.

Turning to “MEGLUMINE ANTIMONATE [listing 2 of 2 here]”, in the series on Leishmania amazonensis [6], the result was Active.

Regarding `N=C(N)c1ccc(OCCCCCOc2ccc(C(=N)N)cc2)cc1` [PENTAMIDINE], the selectivity ratio in series [3] worked out at 4.7. Besides, the figures for the IC50 in the series on Leishmania amazonensis [4] (setting [10]) and with Leishmania amazonensis [1] were 1.8 µM and 4.2 µM, respectively. Also, in series [8], the CC50 amounted to 8.5 µM.

Turning to `C=CCc1ccc(OCCCc2cn(Cc3ccccc3)nn2)c(OC)c1`, the IC50 with Leishmania amazonensis [1] was 37.9 µM.

`C=CCc1ccc(OCCCc2cn(Cc3cccc(Br)c3)nn2)c(OC)c1` registered an IC50 in the series on Leishmania amazonensis [1] of 980 µM.

`C=CCc1ccc(OCc2cn(Cc3ccc(C(F)(F)F)cc3)nn2)c(OC)c1` gave an IC50 in the series on Leishmania amazonensis [1] of 2010 µM.

`C=CCc1ccc(O)c(OC)c1` [EUGENOL] showed an IC50 in the series on Leishmania amazonensis [9] of 80 µg/mL (≈ 487 µM).

Molecule `C=CCc1ccc(OCc2cn(Cc3ccc([N+](=O)[O-])cc3)nn2)c(OC)c1` yielded an IC50 in the series on Leishmania amazonensis [1] of 130 µM.

The molecule `C=CCc1ccc(OCc2cn(Cc3cc(Cl)ccc3Cl)nn2)c(OC)c1` registered an IC50 with Leishmania amazonensis [1] of 49.2 µM.

Take `C=CCc1ccc(OCc2cn(Cc3ccccc3Br)nn2)c(OC)c1`: the half-maximal inhibitory concentration (IC50) in the series with Leishmania amazonensis [1] worked out at 160 µM.

With `C=CCc1ccc(OCCCc2cn(Cc3ccc(OC(F)(F)F)cc3)nn2)c(OC)c1`, inhibition in the series with Leishmania amazonensis [1] was half-maximal at 146 µM (IC50).

In the case of `C=CCc1ccc(OCCCc2cn(Cc3ccc(Br)cc3)nn2)c(OC)c1`, the IC50 with Leishmania amazonensis [1] turned out to be 287 µM.

With `C[C@@H]1[C@H](O)[C@@H](C)/C=C/C=C/C=C/C=C/C=C/C=C/C=C/[C@H](O[C@@H]2O[C@H](C)[C@@H](O)[C@H](N)[C@@H]2O)C[C@@H]2O[C@](O)(C[C@@H](O)C[C@@H](O)[C@H](O)CC[C@@H](O)C[C@@H](O)CC(=O)O[C@H]1C)C[C@H](O)[C@H]2C(=O)O` [AMPHOTERICIN B], in the series on Leishmania amazonensis [1], the IC50 is 0.4 µM.

For orientation: IC50 means the midpoint of a concentration-inhibition curve.
